# Source: ChEMBL document CHEMBL1759946, “Proflavine derivatives as fluorescent imaging agents of amyloid deposits” (Bioorg Med Chem Lett, 2011)
# Activity calls are given as the source filed them. The calls are words filed in the database; no cut-off is given here.
# Tested on: not listed separately
# Assay: Inhibition of amyloid beta (1 to 40) fibril formation at 10 uM after 8 days by thioflavin T fluorescent dye assay
row,SMILES,inhibition
1,C#CCNC(=O)CCCCC1CCSS1 (racemic),inactive
2,COc1ccc2c(c1)CN1c3ccc(OC)cc3CN2C1CCCCCCCN=[N+]=[N-],inactive

# Organism: Mus musculus
# Assay: Binding affinity to beta amyloid plaque in triple transgenic alzheimer disease mouse model hippocampus at 100 uM after 90 mins by fluorescence microscopy
# Assay type: tissue-based
# Method in brief: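 Plaque labeling was read from the compound's native fluorescence with fluorescein optics. Plaques were confirmed by thioflavin S staining of adjacent sections. Controls were age-matched wild-type sections, untreated sections and DAPI counterstain.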
row,SMILES,Activity
1,COc1ccc2c(c1)CN1c3ccc(OC)cc3CN2C1CCCCCCCn1cc(CNCCC(=O)Nc2ccc3cc4ccc(NC(C)=O)cc4nc3c2)nn1,Active

# Tested on: not listed separately
# Assay: Inhibition of amyloid beta (1 to 40) fibril formation at 10 uM after 8 days by thioflavin T fluorescent dye assay
# Method in brief: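 Compound at 10 µM was co-incubated for eight days with Aβ40 (50 µM) in the presence of thioflavin T. Dye fluorescence was read at 485 nm and expressed as percent of the control assay with Aβ40 alone.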
row,SMILES,inhibition
1,C#CCNCCC(=O)Nc1ccc2cc3ccc(NC(C)=O)cc3nc2c1,50%
2,CC(=O)Nc1ccc2cc3ccc(NC(=O)CCN)cc3nc2c1,50%
3,CC(=O)Nc1ccc2cc3ccc(NC(=O)CN=[N+]=[N-])cc3nc2c1,50%
4,CC(=O)Nc1ccc2cc3ccc(NC(=O)CCNC(=O)CCCCC4CCSS4)cc3nc2c1 (centres undefined),50%
5,COc1cc(/C=C/C(=O)CC(=O)/C=C/c2ccc(O)c(OC)c2)ccc1O,80%
6,COc1ccc2c(c1)CN1c3ccc(OC)cc3CN2C1CCCCCCCn1cc(CNCCC(=O)Nc2ccc3cc4ccc(NC(C)=O)cc4nc3c2)nn1,50%
7,C#CCOC(=O)Nc1ccc2cc3ccc(NC(C)=O)cc3nc2c1,Active
8,COc1ccc2c(c1)CN1c3ccc(OC)cc3CN2C1CCCCCCCn1cc(COC(=O)Nc2ccc3cc4ccc(NC(C)=O)cc4nc3c2)nn1,50%
9,CC(=O)Nc1ccc2cc3ccc(NC(=O)Cn4cc(CNC(=O)CCCCC5CCSS5)nn4)cc3nc2c1 (centres undefined),50%

# Tested on: not listed separately
# Assay: Induction of amyloid beta 40 fibril disassembly at 1:2 compound:amyloid-beta ratio
# Method in brief: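 Fresh preformed Aβ40 fibrils were incubated at 37 °C with compound at a compound/Aβ ratio of 1/2. Disassembly was followed by the change in thioflavin T fluorescence.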
row,SMILES,Activity [%]
1,O=C(O)CCCCC1CCSS1 (centres undefined),60
2,COc1cc(/C=C/C(=O)CC(=O)/C=C/c2ccc(O)c(OC)c2)ccc1O,90
